Experimental data published in PMC4415995 (Advances in Therapy, 2015).
Marks after values point to notes of the source that are not given here.

Test system: Japanese patients with T2DM
Experiment: Plasma glucose concentrations, 7-day once-daily dosing
Assay type: in vivo, human
How it was run: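 Plasma glucose was measured by a glucose dehydrogenase enzymatic UV method. Sampling was pre-breakfast/pre-dose and 0.5–24 h after breakfast on Day −1, after dosing on Days 1 and 7, and pre-breakfast on Days 11 and 14. Standardized ~600 kcal meals were given, with lunch and dinner at 4 and 12 h. AUC, Cmax and tmax were non-compartmental. MPG was the mean of the 0, 2, 4, 6, 12, 14 and 16 h values. LS mean difference vs placebo with 95% CI.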

CCOc1ccc(Cc2cc([C@@H]3S[C@H](CO)[C@@H](O)[C@H](O)[C@H]3O)c(OC)cc2C)cc1 [Luseogliflozin, (1S)-1,5-anhydro-1-[5-(4-ethoxybenzyl)-2-methoxy-4-methylphenyl]-1-thio-D-glucitol]
FPG (24 h after dose) (2.5 mg OD, Day 1): 141 ± 23 mg/dL | FPG (24 h after dose) LS mean difference vs placebo (95% CI) (2.5 mg OD, Day 1): −23.0 (−31.6, −14.4)* mg/dL | MPG0–16h (2.5 mg OD, Day 1): 210 ± 35.7 mg/dL | MPG0–16h LS mean difference vs placebo (95% CI) (2.5 mg OD, Day 1): −23.8 (−33.7, −13.9)* mg/dL | Plasma glucose AUC0–4h (after breakfast) (2.5 mg OD, Day 1): 868 ± 166 mg·h/dL | Plasma glucose AUC0–4h (after breakfast) LS mean difference vs placebo (95% CI) (2.5 mg OD, Day 1): −106 (−159, −53.6)* mg h/dL | Plasma glucose AUC4–8h (after lunch) (2.5 mg OD, Day 1): 879 ± 176 mg·h/dL | Plasma glucose AUC4–8h (after lunch) LS mean difference vs placebo (95% CI) (2.5 mg OD, Day 1): −147 (−224, −69.0)* mg h/dL | Plasma glucose AUC12–16h (after dinner) (2.5 mg OD, Day 1): 944 ± 123 mg·h/dL | Plasma glucose AUC12–16h (after dinner) LS mean difference vs placebo (95% CI) (2.5 mg OD, Day 1): −71.1 (−123, −19.2)* mg h/dL | Plasma glucose C max0–4h (after breakfast) (2.5 mg OD, Day 1): 254 ± 48.7 mg/dL | Plasma glucose C max4–8h (after lunch) (2.5 mg OD, Day 1): 250 ± 54.5 mg/dL | Plasma glucose C max4–8h (after lunch) LS mean difference vs placebo (95% CI) (2.5 mg OD, Day 1): −43.5 (−67.2, −19.7)* mg/dL | Plasma glucose C max12–16h (after dinner) (2.5 mg OD, Day 1): 279 ± 40.2 mg/dL | Plasma glucose C max12–16h (after dinner) LS mean difference vs placebo (95% CI) (2.5 mg OD, Day 1): −26.1 (−44.6, −7.60)* mg/dL | FPG (24 h after dose) (2.5 mg OD, Day 7): 122 ± 14 mg/dL | FPG (24 h after dose) LS mean difference vs placebo (95% CI) (2.5 mg OD, Day 7): −41.3 (−53.5, −29.0)* mg/dL | MPG0–16h (2.5 mg OD, Day 7): 181 ± 21.2 mg/dL | MPG0–16h LS mean difference vs placebo (95% CI) (2.5 mg OD, Day 7): −50.1 (−66.7, −33.4)* mg/dL | Plasma glucose AUC0–4h (after breakfast) (2.5 mg OD, Day 7): 738 ± 102 mg·h/dL | Plasma glucose AUC0–4h (after breakfast) LS mean difference vs placebo (95% CI) (2.5 mg OD, Day 7): −221 (−297, −145)* mg h/dL | Plasma glucose AUC4–8h (after lunch) (2.5 mg OD, Day 7): 802 ± 127 mg·h/dL | Plasma glucose AUC4–8h (after lunch) LS mean difference vs placebo (95% CI) (2.5 mg OD, Day 7): −250 (−348, −152)* mg h/dL | Plasma glucose AUC12–16h (after dinner) (2.5 mg OD, Day 7): 828 ± 63.2 mg·h/dL | Plasma glucose AUC12–16h (after dinner) LS mean difference vs placebo (95% CI) (2.5 mg OD, Day 7): −149 (−224, −73.6)* mg h/dL | Plasma glucose C max0–4h (after breakfast) (2.5 mg OD, Day 7): 219 ± 26.3 mg/dL | Plasma glucose C max4–8h (after lunch) (2.5 mg OD, Day 7): 230 ± 30.0 mg/dL | Plasma glucose C max4–8h (after lunch) LS mean difference vs placebo (95% CI) (2.5 mg OD, Day 7): −65.6 (−94.0, −37.1)* mg/dL | Plasma glucose C max12–16h (after dinner) (2.5 mg OD, Day 7): 250 ± 23.3 mg/dL | Plasma glucose C max12–16h (after dinner) LS mean difference vs placebo (95% CI) (2.5 mg OD, Day 7): −36.2 (−61.2, −11.3)* mg/dL | FPG (24 h after dose) (5 mg OD, Day 1): 132 ± 12 mg/dL | FPG (24 h after dose) LS mean difference vs placebo (95% CI) (5 mg OD, Day 1): −20.8 (−29.5, −12.1)* mg/dL | MPG0–16h (5 mg OD, Day 1): 173 ± 26.7 mg/dL | MPG0–16h LS mean difference vs placebo (95% CI) (5 mg OD, Day 1): −27.4 (−37.4, −17.4)* mg/dL | Plasma glucose AUC0–4h (after breakfast) (5 mg OD, Day 1): 752 ± 87.6 mg·h/dL | Plasma glucose AUC0–4h (after breakfast) LS mean difference vs placebo (95% CI) (5 mg OD, Day 1): −100 (−154, −46.5)* mg h/dL | Plasma glucose AUC4–8h (after lunch) (5 mg OD, Day 1): 710 ± 120 mg·h/dL | Plasma glucose AUC4–8h (after lunch) LS mean difference vs placebo (95% CI) (5 mg OD, Day 1): −104 (−183, −25.1)* mg h/dL | Plasma glucose AUC12–16h (after dinner) (5 mg OD, Day 1): 766 ± 118 mg·h/dL | Plasma glucose AUC12–16h (after dinner) LS mean difference vs placebo (95% CI) (5 mg OD, Day 1): −133 (−184, −81.7)* mg h/dL | Plasma glucose C max0–4h (after breakfast) (5 mg OD, Day 1): 231 ± 16.6 mg/dL | Plasma glucose C max4–8h (after lunch) (5 mg OD, Day 1): 207 ± 33.1 mg/dL | Plasma glucose C max4–8h (after lunch) LS mean difference vs placebo (95% CI) (5 mg OD, Day 1): −32.4 (−56.5, −8.28)* mg/dL | Plasma glucose C max12–16h (after dinner) (5 mg OD, Day 1): 225 ± 33.2 mg/dL | Plasma glucose C max12–16h (after dinner) LS mean difference vs placebo (95% CI) (5 mg OD, Day 1): −41.8 (−60.2, −23.5)* mg/dL | FPG (24 h after dose) (5 mg OD, Day 7): 126 ± 13 mg/dL | FPG (24 h after dose) LS mean difference vs placebo (95% CI) (5 mg OD, Day 7): −30.6 (−43.1, −18.1)* mg/dL | MPG0–16h (5 mg OD, Day 7): 168 ± 27.8 mg/dL | MPG0–16h LS mean difference vs placebo (95% CI) (5 mg OD, Day 7): −38.9 (−55.7, −22.1)* mg/dL | Plasma glucose AUC0–4h (after breakfast) (5 mg OD, Day 7): 708 ± 87.5 mg·h/dL | Plasma glucose AUC0–4h (after breakfast) LS mean difference vs placebo (95% CI) (5 mg OD, Day 7): −162 (−239, −84.9)* mg h/dL | Plasma glucose AUC4–8h (after lunch) (5 mg OD, Day 7): 710 ± 105 mg·h/dL | Plasma glucose AUC4–8h (after lunch) LS mean difference vs placebo (95% CI) (5 mg OD, Day 7): −184 (−284, −84.3)* mg h/dL | Plasma glucose AUC12–16h (after dinner) (5 mg OD, Day 7): 755 ± 137 mg·h/dL | Plasma glucose AUC12–16h (after dinner) LS mean difference vs placebo (95% CI) (5 mg OD, Day 7): −131 (−205, −57.5)* mg h/dL | Plasma glucose C max0–4h (after breakfast) (5 mg OD, Day 7): 222 ± 19.4 mg/dL | Plasma glucose C max4–8h (after lunch) (5 mg OD, Day 7): 211 ± 35.1 mg/dL | Plasma glucose C max4–8h (after lunch) LS mean difference vs placebo (95% CI) (5 mg OD, Day 7): −41.0 (−69.8, −12.1)* mg/dL | Plasma glucose C max12–16h (after dinner) (5 mg OD, Day 7): 223 ± 38.8 mg/dL | Plasma glucose C max12–16h (after dinner) LS mean difference vs placebo (95% CI) (5 mg OD, Day 7): −33.7 (−58.4, −9.02)* mg/dL
